Data taken from ChEMBL document CHEMBL4330056, “Synthesis and Cytotoxic and Antiviral Profiling of Pyrrolo- and Furo-Fused 7-Deazapurine Ribonucleosides” (J Med Chem, 2018).
Activity calls are given as the source filed them. The calls are words filed in the database; no cut-off is given here.

Tests used:
DNA = assay: Induction of DNA damage in human U2OS cells transfected with 53BP1-GFP fusion gene assessed as increase in number of foci per nucleus measured at 1 hr intervals for 11 hrs by fluorescence-based assay; type: functional, cell-based
How it was run: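 U2OS osteosarcoma reporter line stably expressing 53BP1-GFP treated up to 11 h, with etoposide as the double-strand-break reference. 53BP1 foci in nuclei imaged by confocal microscopy (40× objective).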

Adenosine kinase [1] = biological target: T1, Adenosine kinase (Homo sapiens, UniProt P55263); assay: Drug metabolism in human HCT116 cells assessed as ADK-mediated compound phosphorylation level per 5x10^5 cells at 1 umol/L after 3 hrs by UPLC-MS/MS analysis; type: ADME, cell-based; details: 1 µM
How it was run: (§1)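 BJ (normal) and HCT116 (malignant) cells exposed to nucleoside at 1 or 10 μmol/L for 1 or 3 h. Intracellular nucleoside and its monophosphate quantified against synthetic monophosphate standards. Values given as pmol per 5 × 10^5 cells.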

Adenosine kinase [2] = biological target: T1, Adenosine kinase; assay: Drug metabolism in human BJ cells assessed as ADK-mediated compound phosphorylation level per 5x10^5 cells at 1 umol/L after 1 hr by UPLC-MS/MS analysis; type: ADME, cell-based; details: 1 µM; how it was run: as §1
Adenosine kinase [3] = biological target: T1, Adenosine kinase; assay: Drug metabolism in human HCT116 cells assessed as ADK-mediated compound phosphorylation level per 5x10^5 cells at 10 umol/L after 1 hr by UPLC-MS/MS analysis; type: ADME, cell-based; details: 10 µM; how it was run: as §1
Adenosine kinase [4] = biological target: T1, Adenosine kinase; assay: Drug metabolism in human BJ cells assessed as ADK-mediated compound phosphorylation level per 5x10^5 cells at 10 umol/L after 1 hr by UPLC-MS/MS analysis; type: ADME, cell-based; details: 10 µM; how it was run: as §1
Adenosine kinase [5] = biological target: T1, Adenosine kinase; assay: Drug metabolism in human BJ cells assessed as ADK-mediated compound phosphorylation level per 5x10^5 cells at 1 umol/L after 3 hrs by UPLC-MS/MS analysis; type: ADME, cell-based; details: 1 µM; how it was run: as §1
Adenosine kinase [6] = biological target: T1, Adenosine kinase; assay: Drug metabolism in human HCT116 cells assessed as ADK-mediated compound phosphorylation level per 5x10^5 cells at 10 umol/L after 3 hrs by UPLC-MS/MS analysis; type: ADME, cell-based; details: 10 µM; how it was run: as §1
Adenosine kinase [7] = biological target: T1, Adenosine kinase; assay: Drug metabolism in human HCT116 cells assessed as ADK-mediated compound phosphorylation level per 5x10^5 cells at 1 umol/L after 1 hr by UPLC-MS/MS analysis; type: ADME, cell-based; details: 1 µM; how it was run: as §1
Adenosine kinase [8] = biological target: T1, Adenosine kinase; assay: Drug metabolism in human BJ cells assessed as ADK-mediated compound phosphorylation level per 5x10^5 cells at 10 umol/L after 3 hrs by UPLC-MS/MS analysis; type: ADME, cell-based; details: 10 µM; how it was run: as §1

T1 sequence (P55263 whole entry): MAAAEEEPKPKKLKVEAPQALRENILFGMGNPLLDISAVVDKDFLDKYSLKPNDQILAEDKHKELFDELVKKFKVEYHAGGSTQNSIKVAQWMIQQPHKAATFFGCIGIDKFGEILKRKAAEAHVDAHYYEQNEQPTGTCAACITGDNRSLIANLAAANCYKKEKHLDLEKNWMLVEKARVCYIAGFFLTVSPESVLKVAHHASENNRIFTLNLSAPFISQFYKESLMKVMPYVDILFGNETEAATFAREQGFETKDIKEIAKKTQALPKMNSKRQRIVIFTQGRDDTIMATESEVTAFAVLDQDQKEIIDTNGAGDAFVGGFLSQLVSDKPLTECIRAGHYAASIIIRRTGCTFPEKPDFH

Row | Drug metabolism (Adenosine kinase [1]) | Drug metabolism (Adenosine kinase [2]) | Drug metabolism (Adenosine kinase [3]) | Drug metabolism (Adenosine kinase [4]) | Drug metabolism (Adenosine kinase [5]) | Drug metabolism (Adenosine kinase [6]) | Drug metabolism (Adenosine kinase [7]) | Drug metabolism (Adenosine kinase [8]) | SMILES | Activity (DNA)
1 |  |  |  |  |  |  |  |  | COc1cc([C@@H]2c3cc4c(cc3[C@@H](O[C@@H]3O[C@@H]5CO[C@@H](C)O[C@H]5[C@H](O)[C@H]3O)[C@H]3COC(=O)[C@H]23)OCO4)cc(OC)c1O | Active
2 | 1167.4 pmol | 223.51 pmol | 9531.67 pmol | 4488.64 pmol | 241.05 pmol | 12533.33 pmol | 511.81 pmol | 4920.41 pmol | Cc1ncnc2c1c1occc1n2[C@@H]1O[C@H](COP(=O)([O-])O)[C@@H](O)[C@H]1O.[Na+] | 
